Bioassay records as filed in PubChem.
This excerpt belongs to a sample that is enriched for hits.
T cruzi HTS = inhibitors of intracellular Trypanosoma cruzi, primary screen, cell-based, plate reader, single point, set 2. intracellular Trypanosoma cruzi in host cells. activity score (inhibition), % at 5.01 µM. actives 4.9% (n = 22,000). AID 651903, 2012; in the data active means activity score above about 55%; inconclusive means no clear call, values can overlap the other calls;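 further: parasites and compound incubated about four days before reading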
YB-1 expr inh = inhibitors of YB-1 gene expression, primary screen, cell-based, fluorescence; U2OS, qRT-PCR YB-1 vs CDIP delta delta Cp, 16 h; active compounds read high; zero = DMSO, each unit about twofold; delta delta Cp (YB-1 minus CDIP) (concentration not given with the values); actives 0.37% (n = 30,000); AID 434959, 2010;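 active means delta delta Cp rounded down to an integer at or above 3, about 3 SD of DMSO wells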;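 further: higher means less YB-1 transcript or more CDIP transcript relative to DMSO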
INS-1E ATP HTS = protection of INS-1E cells from cytokine death, primary screen, ATP luminescence, single point | AID 488910, 2010 | actives 0.1% (n = 20,000) | protection from cytokine-induced ATP loss, % at 10 µM | INS-1E cytokine-induced death, 48 h; normalised: neutral wells 0, positive control 100;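 active means mean replicate protection from cytokine-induced ATP loss at least 50% and at least 75% of replicates each reaching 50%; inconclusive means meets only one of the two criteria, mean or replicate share; inactive means fails both the mean and replicate share criteria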
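Material: INS-1E rat cells; Quantity: 8000 cells/well; Buffer or medium: phenol-red-free RPMI with 5% fetal bovine serum; Probe or stimulus: cytokine cocktail of IFN-γ, TNF-α and IL-1β; Compound dosing: single test concentration per compound, delivered by pin transfer; Incubation: 48 h co-treatment, 10 min post-lysis read; Signal: CellTiter-Glo luminescence.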
Of the large screens only hits and unclear results are named; the others gave an inactive call.

N#Cc1cc(C#N)c(SCC(=O)NC2CCCCC2)nc1N	none (no result: T cruzi HTS, INS-1E ATP HTS)
C=C1[C@H](OC(=O)C(C)CC)[C@@H](OC(=O)C(C)C)[C@@H](O)C(C)(C)/C=C\[C@H](C)C(=O)[C@@]2(O)C[C@H](C)[C@H](O)[C@@H]2[C@H]1OC(=O)C(C)CC (some centres undefined)	none (no result: T cruzi HTS, INS-1E ATP HTS)
FC(F)(F)c1cccc(NC(=S)Nc2cccnc2N2CCC(C(F)(F)F)CC2)c1	none (no result: T cruzi HTS, INS-1E ATP HTS)
Nc1cc(C(F)(F)F)ccc1Oc1ccc(C2CCCCC2)cc1	none (no result: T cruzi HTS, INS-1E ATP HTS)
C[C@@H]1CN([C@H](C)CO)C(=O)c2cccc(NC(=O)c3ccc(-c4nccs4)cc3)c2O[C@H]1CN(C)Cc1ccc(Cl)c(Cl)c1	none
COc1cccc(C(=O)c2sc3nsc(SCc4ccccc4)c3c2N)c1	none (no result: T cruzi HTS, INS-1E ATP HTS)
S=C(c1nc2ccccc2[nH]1)N1CCOCC1	YB-1 expr inh 5.19 (no result: T cruzi HTS, INS-1E ATP HTS)
O=C1N=C(c2cccc(O)c2)c2ccccc2Nc2ccccc21	none (no result: T cruzi HTS, INS-1E ATP HTS)
C[C@H]1CN([C@@H](C)CO)C(=O)c2cc(N(C)C)ccc2O[C@H]1CN(C)Cc1ccc(-c2ccccc2)cc1	none
C[C@H]1CN([C@@H](C)CO)C(=O)c2cc(NC(=O)CCCCCC(=O)Nc3ccccc3N)ccc2O[C@H]1CN(C)Cc1ccc(Cl)c(Cl)c1	none (no result: YB-1 expr inh)
C[C@H]1CN([C@@H](C)CO)C(=O)c2cc(NC(=O)Nc3ccc(C(F)(F)F)cc3)ccc2O[C@@H]1CN(C)Cc1ccc(Oc2ccccc2)cc1	none (no result: INS-1E ATP HTS)
O=C(O)c1cc(N=Cc2ccccc2O)ccc1O	none (no result: T cruzi HTS, INS-1E ATP HTS)
C/C=C(/C)C(=O)O[C@H]1CC(C)(C)C[C@H]2C3=CCC4[C@@]5(C)CC[C@H](O[C@@H]6O[C@H](C(=O)O)[C@@H](O[C@@H]7O[C@H](CO)[C@H](O)[C@H](O)[C@H]7O[C@@H]7O[C@H](CO)[C@@H](O)[C@H](O)[C@H]7O)[C@H](O)[C@H]6O[C@@H]6O[C@@H](C)[C@H](O)[C@@H](O)[C@H]6O)C(C)(C)C5CC[C@@]4(C)[C@]3(C)C[C@@H](O)[C@@]12CO (some centres undefined)	none (no result: T cruzi HTS, INS-1E ATP HTS)
C[C@@H]1CN([C@H](C)CO)C(=O)Cc2cc(NC(=O)Nc3ccc(C(F)(F)F)cc3)ccc2O[C@H]1CN(C)Cc1ccc(Oc2ccccc2)cc1	T cruzi HTS 62
C[C@H](CO)N1C[C@H](C)[C@H](CN(C)Cc2ccc(Cl)c(Cl)c2)Oc2ccc(NC(=O)Nc3ccc(C(F)(F)F)cc3)cc2CC1=O	T cruzi HTS 63
C[C@H]1CN([C@@H](C)CO)C(=O)Cc2cc(NC(=O)NC3CCCCC3)ccc2O[C@H]1CN(C)Cc1ccc(-c2ccccc2)cc1	T cruzi HTS 67.3
CC(C)(C)OC(=O)N1Cc2ccccc2C[C@H]1C(=O)NCCN1CCOCC1	none (no result: T cruzi HTS, INS-1E ATP HTS)
CC(C)NC(=O)Nc1ccc2c(c1)C(=O)N([C@H](C)CO)C[C@H](C)[C@H](CN(C)Cc1ccc(Cl)c(Cl)c1)OCCCC[C@@H](C)O2	none
Cc1noc(C)c1NC(=O)N(C)C[C@@H]1Oc2ccc(NS(=O)(=O)c3cccs3)cc2CC(=O)N([C@@H](C)CO)C[C@@H]1C	YB-1 expr inh 14.5
O=C(CCCCCCC(=O)N/N=C\c1ccc(O)c2ccccc12)NO	INS-1E ATP HTS 151
Cc1ccc(S(=O)(=O)N2c3ccccc3C(C)(c3ccccc3)CC2(C)C)cc1 (centres undefined)	none (no result: T cruzi HTS, INS-1E ATP HTS)
Cc1ccc(C23CC4CC(CC(C(=O)NC5=NCCS5)(C4)C2)C3)cc1	none (no result: T cruzi HTS, INS-1E ATP HTS)
N#Cc1c(-c2ccc(Cl)cc2)csc1S(=O)C1CCCCC1 (centres undefined)	none (no result: T cruzi HTS, INS-1E ATP HTS)
O=C(/C=C/c1ccc(O)cc1)OC[C@H]1O[C@@H](O[C@@H]2OC=C[C@H]3[C@H](O)[C@@H]4O[C@]4(CO)[C@@H]23)[C@H](O)[C@@H](O)[C@@H]1O	none (no result: T cruzi HTS, INS-1E ATP HTS)
CC(=O)C(C#N)C(=O)Nc1ccc(OC(F)(F)F)cc1 (centres undefined)	none (no result: T cruzi HTS, INS-1E ATP HTS)
C[C@@H]1CN([C@H](C)CO)C(=O)c2cccc(NC(=O)CCCCCC(=O)Nc3ccccc3N)c2O[C@@H]1CN(C)Cc1ccc(-c2ccccc2)cc1	T cruzi HTS inconclusive
C[C@@H]1CCCCO[C@H](CN(C)Cc2ccccc2)[C@@H](C)CN([C@H](C)CO)C(=O)c2cc(NC(=O)c3ccccc3)ccc2O1	none
C[C@H]1CN([C@@H](C)CO)C(=O)c2cccc(N(C)C)c2O[C@H]1CN(C)Cc1ccc(C(=O)Nc2ccccc2N)cc1	T cruzi HTS 58.8
C[C@H]1CN([C@@H](C)CO)C(=O)Cc2cc(NC(=O)NC3CCCCC3)ccc2O[C@@H]1CN(C)Cc1ccc(Cl)c(Cl)c1	T cruzi HTS 65.4
CCc1nc(-n2nnc3cc(C)c(C)cc32)c2c3c(sc2n1)CCCC3	none (no result: T cruzi HTS, INS-1E ATP HTS)
C[C@H]1CN([C@@H](C)CO)C(=O)Cc2cc(NC(=O)Nc3ccc(C(F)(F)F)cc3)ccc2O[C@H]1CN(C)S(=O)(=O)c1cccs1	none
Cc1ccc(C(=O)c2ccc(Oc3ccccc3)cc2)cc1	none (no result: T cruzi HTS, INS-1E ATP HTS)
C[C@@H]1CN([C@@H](C)CO)C(=O)c2cccc(NC(=O)CCCCCC(=O)Nc3ccccc3N)c2O[C@H]1CN(C)Cc1ccc(Cl)c(Cl)c1	T cruzi HTS 80
COc1ccc(S(=O)(=O)N(C)C[C@H]2Oc3c(NC(=O)c4nc5ccccc5s4)cccc3C(=O)N([C@@H](C)CO)C[C@H]2C)cc1	YB-1 expr inh 7.9
COc1cccc(C(=O)OCC(=O)c2ccccc2)c1OC	none (no result: T cruzi HTS, INS-1E ATP HTS)
C[C@@H]1CCCCO[C@@H](CN(C)Cc2ccc(Cl)c(Cl)c2)[C@@H](C)CN([C@H](C)CO)C(=O)c2cc(NC(=O)NC3CCCCC3)ccc2O1	T cruzi HTS 66
C[C@@H]1CN([C@@H](C)CO)C(=O)c2cc(NC(=O)NC3CCCCC3)ccc2O[C@@H]1CN(C)Cc1ccc(Cl)c(Cl)c1	none
Cc1ccc(Nc2nnc(-c3ccc(C)c(S(=O)(=O)NCC4CCCO4)c3)c3ccccc23)cc1 (centres undefined)	none (no result: T cruzi HTS, INS-1E ATP HTS)
C=CCN1C(C(=O)c2ccccc2)=C(OC(=O)c2ccccc2)c2ccccc2S1(=O)=O	none (no result: T cruzi HTS, INS-1E ATP HTS)
Cc1ccc(N=Cc2cc3ccccc3nc2Cl)cc1Cl	none (no result: T cruzi HTS, INS-1E ATP HTS)
C[C@H](CO)N1C[C@H](C)[C@@H](CN(C)Cc2ccc(Oc3ccccc3)cc2)Oc2ccc(N(C)C)cc2C1=O	T cruzi HTS 71
C[C@H]1CN([C@@H](C)CO)C(=O)c2cccc(NC(=O)CCCCCC(=O)Nc3ccccc3N)c2O[C@H]1CN(C)S(=O)(=O)c1ccccc1	none
COc1ccc(NC(=O)Nc2cccc3c2O[C@H](CN(C)S(=O)(=O)c2ccc(OC)cc2)[C@@H](C)CN([C@H](C)CO)C3=O)cc1	none
CCC(CO)NC(=S)Nc1cc(C(F)(F)F)cc(C(F)(F)F)c1 (centres undefined)	none (no result: T cruzi HTS, INS-1E ATP HTS)
C[C@@H]1CN([C@@H](C)CO)C(=O)c2cccc(NC(=O)CCCCCC(=O)Nc3ccccc3N)c2O[C@H]1CN(C)Cc1ccc(Oc2ccccc2)cc1	T cruzi HTS 84
C[C@@H]1CN([C@@H](C)CO)C(=O)c2cc(NC(=O)Nc3ccc(C(F)(F)F)cc3)ccc2O[C@H]1CN(C)Cc1ccc(Oc2ccccc2)cc1	none
C[C@H](CO)N1C[C@H](C)[C@H](CN(C)S(=O)(=O)c2ccccc2)Oc2c(NC(=O)c3nc4ccccc4s3)cccc2C1=O	none
CC(C)(O)CCc1cc2c(cc1O)O[C@H]1c3ccc(O)cc3OC[C@@H]21	none (no result: T cruzi HTS, INS-1E ATP HTS)
Cc1csc2sc(C(=O)c3ccc(Cl)cc3)c(C)c12	none (no result: T cruzi HTS, INS-1E ATP HTS)
C[C@@H]1CCCCO[C@H](CN(C)Cc2ccc3c(c2)OCO3)[C@@H](C)CN([C@H](C)CO)C(=O)c2cc(NC(=O)Nc3ccc(F)cc3)ccc2O1	none
